The source made the active and inactive calls.
What was measured:
Mus musculus [1] = assay: Anticonvulsant activity in albino CF1 mouse assessed as protection against subcutaneous metrazol-induced seizures at 30 to 300 mg/kg, ip after 0.5 to 4 hrs; format: functional, organism-based
Procedure, shortened: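 CF No. 1 male mice dosed ip at 30, 100 or 300 mg/kg (saline or 0.5% methylcellulose), then given pentetrazole 85 mg/kg sc as 0.5% solution in posterior midline. Watched 30 min. Protection means no threshold seizure (single clonic spasm episode of at least 5 s). Expressed as protected/tested.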

Mus musculus [2] = assay: Anesthetic activity in albino CF1 mouse assessed as latency in response to thermal stimuli administered as 1% solution, sc measured after 15 mins by modified tail immersion test; format: functional
Procedure, shortened: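 Male Albino Swiss (CD-1) mice, 6-8 per group, tested at 1% and 2% compound concentration. Tail distal 3 cm immersed in water at 50 ± 0.5 °C 15 min after treatment. Tail-withdrawal latency recorded with a 20 s cutoff. Value is % difference in latency vs vehicle-treated mice. Mean ± SEM, Student's t-test.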

Mus musculus [3] = assay: Anticonvulsant activity in albino CF1 mouse assessed as protection against maximal electroshock-induced seizures at 100 mg/kg, ip after 0.5 hr; format: functional, organism-based; design: dose 100 mg/kg
Procedure, shortened: (§1)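 Male albino CF No. 1 mice (18–25 g) dosed ip at 30, 100 and 300 mg/kg in saline or 0.5% methylcellulose, tested 15, 30, 60 and 240 min after dosing. Maximal electroshock seizures elicited with 60-cycle alternating current. Scored as animals protected/animals tested, small qualitative groups.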

Mus musculus [4] = assay: Anticonvulsant activity in albino CF1 mouse assessed as protection against maximal electroshock-induced seizures at 300 mg/kg, ip after 4 hrs; format: functional, organism-based; design: dose 300 mg/kg; procedure, shortened: as §1
Mus musculus [5] = assay: Neurotoxicity in albino CF1 mouse assessed as minimal motor impairment at 30 mg/kg, ip after 0.5 hr by rotorod test; format: toxicity, organism-based; design: dose 30 mg/kg, route intraperitoneal; details: in vivo
Procedure, shortened: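 Male albino CF No. 1 mice, compound ip in saline or 0.5% methylcellulose. Rotarod: 1-inch knurled rod at 6 rpm. Toxicity is failure to stay on the rod for 1 min on three successive attempts. Expressed as toxic/tested.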

Mus musculus [6] = assay: Neurotoxicity in albino CF1 mouse assessed as minimal motor impairment at 100 mg/kg, ip after 0.5 hr by rotorod test; format: toxicity, organism-based; design: dose 100 mg/kg, route intraperitoneal; details: in vivo
Procedure, shortened: (§2)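 Rotarod in male CF No. 1 mice after ip dosing (30, 100, 300 mg/kg; saline or 0.5% methylcellulose) at 15–240 min. Knurled plastic rod, 1-inch diameter, 6 rpm. Toxicity means failing to stay on for 1 min on three successive attempts. Recorded as toxic/tested.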

Mus musculus [7] = assay: […] activity in ip dosed albino CF1 mouse assessed as inhibition of phenylbenzoquinone-induced writhing administered after 30 mins prior challenge; format: functional
Procedure, shortened: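 Male Albino Swiss (CD-1) mice, 6-8 per dose. Compound given ip in 0.5% methylcellulose. 30 min later, 0.25 ml of 0.02% phenylbenzoquinone injected. After 5 min, writhes counted over 10 min. % effect = (vehicle mean − drug mean)/vehicle mean × 100. ED50 derived; Student's t-test.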

Mus musculus [8] = assay: Anticonvulsant activity in albino CF1 mouse assessed as protection against maximal electroshock-induced seizures at 100 mg/kg, ip after 1 hr; format: functional, organism-based; design: dose 100 mg/kg; procedure, shortened: as §1
Mus musculus [9] = assay: Anticonvulsant activity in albino CF1 mouse assessed as protection against maximal electroshock-induced seizures at 300 mg/kg, ip after 0.5 hr; format: functional, organism-based; design: dose 300 mg/kg; procedure, shortened: as §1
Mus musculus [10] = assay: Neurotoxicity in albino CF1 mouse assessed as minimal motor impairment at 30 mg/kg, ip after 4 hrs by rotorod test; format: toxicity, organism-based; design: dose 30 mg/kg, route intraperitoneal; details: in vivo; procedure, shortened: as §2
Mus musculus [11] = assay: Analgesic activity in albino CF1 mouse assessed as inhibition of heat-induced paw licking or jumping behaviour administered after 30 mins prior heat challenge by hot plate method; format: functional
Mus musculus [12] = assay: Anticonvulsant activity in albino CF1 mouse assessed as protection against maximal electroshock-induced seizures at 100 mg/kg, ip after 4 hrs; format: functional, organism-based; design: dose 100 mg/kg; procedure, shortened: as §1
Mus musculus [13] = assay: Neurotoxicity in albino CF1 mouse assessed as minimal motor impairment at 300 mg/kg, ip after 4 hrs by rotorod test; format: toxicity, organism-based; design: dose 300 mg/kg, route intraperitoneal; details: in vivo; procedure, shortened: as §2
Mus musculus [14] = assay: Anticonvulsant activity in albino CF1 mouse assessed as protection against maximal electroshock-induced seizures at 30 mg/kg, ip after 0.5 hr; format: functional, organism-based; design: dose 30 mg/kg
Procedure, shortened: (§3)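 Male albino CF No. 1 mice, 18–25 g. Compound in saline or 0.5% methylcellulose, ip. Seizures elicited by 60-cycle alternating current maximal electroshock. Result expressed as animals protected/animals tested.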

Mus musculus [15] = assay: Anticonvulsant activity in albino CF1 mouse assessed as protection against maximal electroshock-induced seizures at 30 mg/kg, ip after 4 hrs; format: functional, organism-based; design: dose 30 mg/kg; procedure, shortened: as §3
Mus musculus [16] = assay: Neurotoxicity in albino CF1 mouse assessed as minimal motor impairment at 100 mg/kg, ip after 4 hrs by rotorod test; format: toxicity, organism-based; design: dose 100 mg/kg, route intraperitoneal; details: in vivo; procedure, shortened: as §2
Mus musculus [17] = assay: Anticonvulsant activity in albino CF1 mouse assessed as protection against maximal electroshock-induced seizures at 100 mg/kg, ip after 0.25 hr; format: functional, organism-based; design: dose 100 mg/kg; procedure, shortened: as §1
Mus musculus [18] = assay: Anesthetic activity in […] assessed as latency in response to thermal stimuli administered as 2% solution, sc measured after 15 mins by modified tail immersion test; format: functional, albino CF1
Mus musculus [19] = assay: Neurotoxicity in albino CF1 mouse assessed as minimal motor impairment at 100 mg/kg, ip after 0.25 hr by rotorod test; format: toxicity, organism-based; design: dose 100 mg/kg, route intraperitoneal; details: in vivo; procedure, shortened: as §2
Mus musculus [20] = assay: Neurotoxicity in albino CF1 mouse assessed as minimal motor impairment at 300 mg/kg, ip after 0.5 hr by rotorod test; format: toxicity, organism-based; design: dose 300 mg/kg, route intraperitoneal; details: in vivo; procedure, shortened: as §2
Mus musculus [21] = assay: Neurotoxicity in albino CF1 mouse assessed as minimal motor impairment at 100 mg/kg, ip after 1 hr by rotorod test; format: toxicity, organism-based; design: dose 100 mg/kg, route intraperitoneal; details: in vivo; procedure, shortened: as §2
Mus musculus [22] = assay: Anticonvulsant activity in albino CF1 mouse assessed as protection against 6 Hz psychomotor seizure at 100 mg/kg, ip after 0.5 hr by minimal clonic seizure test; format: functional, organism-based; design: dose 100 mg/kg
Procedure, shortened: (§4)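 Male albino CF No. 1 mice, 18–25 g. Compound dissolved in saline or suspended in 0.5% methylcellulose and given ip beforehand. Corneal stimulation with 0.2 ms monopolar rectangular pulses at 6 Hz for 3 s from a constant-current device. Mice restrained during stimulation, then released and observed for the minimal clonic seizure and automatistic behaviour.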

Mus musculus [23] = assay: Anticonvulsant activity in albino CF1 mouse assessed as protection against 6 Hz psychomotor seizure at 100 mg/kg, ip after 4 hrs by minimal clonic seizure test; format: functional, organism-based; design: dose 100 mg/kg; procedure, shortened: as §4
Mus musculus [24] = assay: Anticonvulsant activity in albino CF1 mouse assessed as protection against 6 Hz psychomotor seizure at 100 mg/kg, ip after 2 hrs by minimal clonic seizure test; format: functional, organism-based; design: dose 100 mg/kg; procedure, shortened: as §4
Mus musculus [25] = assay: Anticonvulsant activity in albino CF1 mouse assessed as protection against 6 Hz psychomotor seizure at 100 mg/kg, ip after 0.25 hr by minimal clonic seizure test; format: functional, organism-based; design: dose 100 mg/kg; procedure, shortened: as §4
Mus musculus [26] = assay: Anticonvulsant activity in albino CF1 mouse assessed as protection against 6 Hz psychomotor seizure at 100 mg/kg, ip after 1 hr by minimal clonic seizure test; format: functional, organism-based; design: dose 100 mg/kg; procedure, shortened: as §4

Row | Structure (SMILES) | Activity (Mus musculus [1]) | Activity (Mus musculus [2]) [%] | Activity (Mus musculus [3]) | Activity (Mus musculus [4]) | Activity (Mus musculus [6]) | ED50 (Mus musculus [7]) [mg/kg] | Activity (Mus musculus [8]) | Activity (Mus musculus [9]) | ED50 (Mus musculus [11]) [mg/kg] | Activity (Mus musculus [12]) | Activity (Mus musculus [13]) | Activity (Mus musculus [16]) | Activity (Mus musculus [17]) | Activity (Mus musculus [18]) [%] | Activity (Mus musculus [19]) | Activity (Mus musculus [20]) | Activity (Mus musculus [21]) | further results
1 | COc1ccc(Cl)cc1N1CCN(C2CCOC2=O)CC1 (racemic) | inactive | 12 | inactive | inactive | Toxic | 19 | inactive | Active | 28.1 | inactive | Toxic | Toxic | inactive | 29 | Non-toxic | Toxic | Toxic | Activity (Mus musculus [5]): Toxic; Activity (Mus musculus [10]): Non-toxic; Activity (Mus musculus [14]): inactive; Activity (Mus musculus [15]): inactive
2 | NC(=O)c1ccccc1OC1CCOC1=O (racemic) | inactive |  | inactive | inactive | Non-toxic | 7.9 |  | inactive |  | inactive | Non-toxic | Non-toxic |  |  |  | Non-toxic |  | Activity (Mus musculus [22]): inactive; Activity (Mus musculus [23]): inactive; Activity (Mus musculus [24]): inactive; Activity (Mus musculus [25]): inactive; Activity (Mus musculus [26]): inactive
3 | O=C1OCCC1N1CCN(c2ccccc2)CC1 (racemic) | inactive | 102 | inactive | inactive | Toxic | 2.4 | inactive | Active | 4 | inactive | Non-toxic | Non-toxic | inactive | 146 | Non-toxic | Toxic | Non-toxic | 

Reference: ChEMBL document CHEMBL2203146, “Search for anticonvulsant and analgesic active derivatives of dihydrofuran-2(3H)-one” (Bioorg Med Chem, 2012)
